In PubChem BioAssay AID624204 (Sanford-Burnham Center for Chemical Genomics, 2012):
Screen size: about 360,000 compounds; about 770 (0.21%) were called active. The sample holds actives, similar compounds and a random draw of the others, so the mix is not that of the screen.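 The calls were made as follows: active = inhibition at least 30% at 10 µM, raw YFP signal under a set limit, fluorescence ratio 0.5 to 1.5; inactive = the rest.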

biological target: Sentrin-specific protease 1 (Homo sapiens) (UniProt Q9P0U3); experiment: blockers of SENP1 SUMO protease activity – biochemical, FRET, uHTS, primary screen (AID 624204); details: recombinant SENP1 catalytic domain, CyPet-SUMO1-YPet FRET cleavage; at 10 µM; hits give high values;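 also: 0% = enzyme with DMSO and 100% = no enzyme wells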
Sequence (Q9P0U3 419-644 limits assumed): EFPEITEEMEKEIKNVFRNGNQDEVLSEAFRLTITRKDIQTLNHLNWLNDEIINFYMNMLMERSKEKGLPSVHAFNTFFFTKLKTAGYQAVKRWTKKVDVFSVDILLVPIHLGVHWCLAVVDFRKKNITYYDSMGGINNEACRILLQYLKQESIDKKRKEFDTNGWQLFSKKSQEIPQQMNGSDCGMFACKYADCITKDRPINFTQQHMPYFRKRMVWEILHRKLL
In short: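 Test system: recombinant human SENP1 catalytic domain, His6-tagged / Medium: pH 8 Tris buffer with EDTA, NaCl, BME, BSA, NP40, catalase / Also added: SUMO1 FRET substrate flanked by Cypet and Ypet, 25 nM / Times: 50 min reaction at room temperature / Signal: FRET, CFP and YFP emission / Control set: no-enzyme low control and enzyme-plus-DMSO high control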

inhibition, inactive:
COCCNc1nc2nonc2nc1N1CCCC1c1nccs1 (stereo not given) -72.6%
COc1ccc(N2CCC(N3CCN(C)C(CCO)C3)CC2)cc1 (stereo not given) -1.06%
O=C1C2C3C=CC(C4CC34)C2C(=O)N1/N=C/c1ccc(-c2ccccc2[N+](=O)[O-])o1 (stereo not given) -25.8%
N#Cc1ccc(C(c2ccc(C#N)cc2)n2cncn2)cc1 -1.95%
COc1cccc(CNC(=O)C2CCCN(S(=O)(=O)N3CC(C)CC(C)C3)C2)c1 (stereo not given) -0.397%
Cc1ccc(NC(=O)[C@H](Cc2ccccc2)NC(=O)CC[C@H]2O[C@@H](n3ccc(=O)[nH]c3=O)[C@H](O)[C@@H]2O)cc1C 1.31%
Cc1c(C(=O)NCCN2C(=O)S/C(=C\c3cccs3)C2=O)cccc1[N+](=O)[O-] 5.33%
CSc1ccc(CN2C(=O)NC3(CCCCCC3)C2=O)cc1 1.11%
Cc1ccc(Nc2nc(Cl)c(C=O)s2)cc1 -32.5%
Cc1ccccc1Nc1c(-c2ccccc2)nc2ncccn12 14.2%
CCc1ccc(OC(C)C(=O)Nc2ccc(S(=O)(=O)Nc3cc(C)on3)cc2)cc1 (stereo not given) 2.02%
Cc1ccc(F)c(NC(=O)CCc2ccccc2)c1 -0.0761%
Cc1cccc(C)c1NC(=O)C(c1cccc2ccccc12)n1c(=O)c(-c2ccco2)nc2ccccc21 (stereo not given) -49.2%
Cc1ccc(NC(=O)COC(=O)CCc2nc3ccccc3n2-c2ccccc2)c(C)c1 0.304%
Cn1cc(/C=C/C(=O)N2CCCC(C(=O)c3ccc(C(F)(F)F)cc3)C2)cn1 (stereo not given) 0.414%
C=CC[C@@H](Cc1ccc(F)cc1)C(=O)OC[C@H]1CCCN1C(=O)[C@H](CC=C)CC(=O)N(CCO)Cc1ccccc1 0.419%
COc1ccc(N2C(=O)CC(N3CCC(C(N)=O)CC3)C2=O)cc1 (stereo not given) -0.137%
Cc1ccc(S(=O)(=O)n2cccc2CO)cc1 -0.0494%
O=C1/C(=C\c2ccc(O)cc2)CCC1CNc1ccc(Cl)cc1 (stereo not given) -58.8%
Cc1ccc(NC(=O)Cn2c(=O)n(CCC(=O)NC3CCN(Cc4ccccc4)CC3)c(=O)c3ccccc32)cc1 2.04%
CC(C)Oc1ccc(C(CC(=O)N2CCOCC2)C(C)C)cc1 (stereo not given) 1.52%
COc1cc(Br)cc(/C=N/c2ncn[nH]2)c1O 10.2%
COC(=O)c1c(NC(=O)CN2C(=O)NC(CCc3ccccc3)C2=O)sc2c1CCCCC2 (stereo not given) -3.88%
O=C(CSc1nnc(-c2ccncc2)n1-c1ccc(Cl)cc1)Nc1ccc(C(=O)O)cc1 0.469%
NC1=NN(c2cccc(C(=O)O)c2)C(=O)C1 4.58%
COc1ccccc1C1=CC(=O)C[C@H](c2ccc(F)cc2)C1 3.3%
CC(C)c1cc(C(=O)N/N=C/c2ccoc2)c(O)c(C(C)C)c1 1.94%
COc1ccc(CCNS(=O)(=O)c2cc3c(cc2C)NC(=O)CO3)cc1OC 2.06%
O=C(O)CCCC(=O)N1N=C(c2ccco2)CC1c1ccco1 (stereo not given) 0.794%
O=C(CC1CCCCC1)NCc1ccc(F)cc1 1.88%
COc1ccc(C(=O)OC(C)C(=O)NC2CCCC2)cc1S(=O)(=O)N1CCOCC1 (stereo not given) 2.06%
CCC(=O)Nc1ccc(-c2ccc(N3CCCCC3)nn2)cc1 -4.2%
CCOC(=O)C1CCN(Cc2ccc(-c3ccccc3)cc2)CC1 -0.00995%
CC(=O)c1cccc(-c2cnc3c(NC=O)cc(-c4ccc(N5CCN(C)CC5)cc4)cn23)c1 28%
CCOc1ccc(OCC(=O)OC(C)C(=O)NC2CCCCC2C)cc1 (stereo not given) 0.477%
COc1ccc2oc(C(=O)OCC(=O)N(CC(C)C)c3c(N)n(Cc4ccccc4)c(=O)[nH]c3=O)c(C)c2c1 -9.9%
O=C(CC1CCCCC1)Nc1c2c(nn1-c1ccc(F)cc1)CS(=O)(=O)C2 -0.662%
O=C(CNC(=O)c1ccc(Cl)cc1Cl)NCC(=O)Nc1ccccc1N1CCOCC1 4.8%
CC(C)(C)c1cc(NC(=O)NN2CCOCC2)nn1-c1c(Cl)cc(Cl)cc1Cl 2.79%
COc1ccc(C(=O)C[n+]2ccc(N)c(C)c2C)cc1 1.97%
CCCS(=O)(=O)N1CCCC(C(=O)NCCN2CCCCC2C)C1 (stereo not given) -23.8%
CN(C)C(=O)c1cccc(-c2cnc3c(NC=O)cc(-c4ccc(C(=O)N5CCOCC5)cc4)cn23)c1 -29.9%
N#CCC(=O)NC1CCC(CC2CCC(NC(=O)CC#N)CC2)CC1 (stereo not given) -0.386%
Cc1cccc(-c2nnc(SCC(=O)O)n2Cc2ccccc2)c1 0.0319%
O=C(C[C@H]1C[C@H]2c3cc(NS(=O)(=O)c4ccc(F)cc4)ccc3O[C@H]2[C@H](CO)O1)NCc1cc(F)ccc1F -0.578%
CC(CC(=O)C1C(C)C=CCC1(C)C)NNC(N)=O (stereo not given) 1.56%
O=C(Cc1ccc(Cl)cc1)NC(=S)Nc1ccccc1O 0.309%
Cc1ccccc1CN1C(=O)CSCC1(C)C(=O)Nc1c(C)cccc1C (stereo not given) -2.15%
Cc1ccc2c(c1)N(C(=O)CCC(=O)N1CCc3ccccc3C1)CCO2 1.45%
COc1cccc(COC(=O)C2CCN(S(=O)(=O)c3cccs3)CC2)c1OC -0.283%
O=C(O)c1cc2ccccc2c(=O)s1 2.49%
CCOc1ncccc1C(=O)OCC(=O)Nc1cccc(S(=O)(=O)N2CCCCCC2)c1 2.06%

inhibition, active:
CC(=O)c1cccc(-c2cnc3c(NC=O)cc(-c4ccc(N(C)C)cc4)cn23)c1 50%
O=C(CCN1C(=O)/C(=C/c2cccs2)SC1=S)NNC(=O)c1cccc(O)c1 72.7%
CN(C)c1ccc(Nc2c3c4c(cccc4n(C)c2=O)C(=O)c2ccccc2-3)cc1 60.4%
Cc1cc(C(=O)N/N=C/c2ccc(N3CCOCC3)cc2)c(C)o1 33.5%
Cc1ccc(C(=O)N/N=C\c2cc(Br)c(Br)o2)cn1 41.1%
COc1ncnc2c1N=C1CC(C)(C)CC(N)=C1S2 33.8%
Cc1nn2c(c1-c1ccccc1)N=C(c1ccco1)CC2c1ccccc1 (stereo not given) 38.7%
Cn1c(-c2sc3cc(C(F)(F)F)cnc3c2-c2ccccc2)n[nH]c1=S 31.9%
